ChEMBL document CHEMBL3097989, “Antimicrobial activity of de novo designed cationic peptides against multi-resistant clinical isolates” (Eur J Med Chem, 2014)

Columns and labels:
Assay type in all cases: functional
Enterococcus faecium [1] = experiment: Antibacterial activity against Enterococcus faecium M2481 clinical isolate expressing vanB gene by microdilution test
How it was run: (§1)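 MIC by standard broth microdilution following CLSI recommendations, in Mueller Hinton broth supplemented with Ca²⁺ (20-25mg/L) and Mg²⁺ (10-12.5mg/L); peptides tested against a panel of multi-resistant clinical isolates plus ATCC reference strains.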

Pseudomonas aeruginosa [2] = experiment: Antibacterial activity against Pseudomonas aeruginosa M7712 clinical isolate expressing blaSPM gene by microdilution test
How it was run: (§2)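 MIC by standard broth microdilution following CLSI recommendations, in Mueller Hinton broth supplemented with Ca²⁺ (20-25 mg/L) and Mg²⁺ (10-12.5 mg/L); ATCC reference strains included in the panel.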

Enterococcus faecalis [3] = experiment: Antibacterial activity against Enterococcus faecalis M4449 clinical isolate expressing vanA gene by microdilution test; how it was run: as §1
[4] = system: Staphylococcus saprophyticus; experiment: Antibacterial activity against Staphylococcus saprophyticus M4070 clinical isolate expressing mecA gene by microdilution test; how it was run: as §2
Acinetobacter sp. [5] = experiment: Antibacterial activity against Acinetobacter sp. M7489 clinical isolate expressing blaOXA-51 and blaTEM gene by microdilution test; how it was run: as §1
Escherichia coli [6] = experiment: Antibacterial activity against Escherichia coli M7859 clinical isolate expressing blaCIT gene by microdilution test; how it was run: as §1
Staphylococcus cohnii = experiment: Antibacterial activity against Staphylococcus cohnii M6767 clinical isolate expressing mecA gene by microdilution test; how it was run: as §2
Staphylococcus aureus [7] = experiment: Antibacterial activity against Staphylococcus aureus P28 clinical isolate expressing ermA gene by microdilution test; how it was run: as §2
Staphylococcus aureus [8] = experiment: Antibacterial activity against Staphylococcus aureus P204 clinical isolate expressing ermA gene by microdilution test; how it was run: as §2
Escherichia coli [9] = experiment: Antibacterial activity against Escherichia coli ATCC 25922 by microdilution test; how it was run: as §1
Klebsiella pneumoniae [10] = experiment: Antibacterial activity against Klebsiella pneumoniae M9310 clinical isolate expressing blaCTX-M-2, blaTEM-1 and blaSHV-1 gene by microdilution test; how it was run: as §1
Staphylococcus aureus [11] = experiment: Antibacterial activity against Staphylococcus aureus M4046 clinical isolate expressing mecA gene by microdilution test; how it was run: as §2
[12] = system: Staphylococcus epidermidis; experiment: Antibacterial activity against Staphylococcus epidermidis M2919 clinical isolate expressing mecA gene by microdilution test; how it was run: as §2
Acinetobacter sp. [13] = experiment: Antibacterial activity against Acinetobacter sp. M5179 clinical isolate expressing blaOXA-51 gene by microdilution test; how it was run: as §1
Pseudomonas aeruginosa [14] = experiment: Antibacterial activity against Pseudomonas aeruginosa M7907 clinical isolate expressing blaPER gene by microdilution test; how it was run: as §2
[15] = system: Staphylococcus epidermidis; experiment: Antibacterial activity against Staphylococcus epidermidis M2923 by microdilution test; how it was run: as §2
Klebsiella pneumoniae [16] = experiment: Antibacterial activity against Klebsiella pneumoniae M9170 clinical isolate expressing blaOXA-GIII gene by microdilution test; how it was run: as §1
Klebsiella pneumoniae [17] = experiment: Antibacterial activity against Klebsiella pneumoniae M11245 clinical isolate expressing blaKPC-2 and blaPER-2 gene by microdilution test; how it was run: as §1
Escherichia coli [18] = experiment: Antibacterial activity against Escherichia coli M9209 clinical isolate expressing blaKPC-2 gene by microdilution test; how it was run: as §1
Escherichia coli [19] = experiment: Antibacterial activity against Escherichia coli M9884 by microdilution test; how it was run: as §1
Klebsiella pneumoniae [20] = experiment: Antibacterial activity against Klebsiella pneumoniae M1803 clinical isolate expressing blaPER-2, blaCTX-M-2, blaTEM-1, blaSHV and blaOXA-9 gene by microdilution test; how it was run: as §1
Klebsiella pneumoniae [21] = experiment: Antibacterial activity against Klebsiella pneumoniae M5825 clinical isolate expressing blaGES-3 and blaCTX-M-2 gene by microdilution test; how it was run: as §1
Enterococcus faecium [22] = experiment: Antibacterial activity against Enterococcus faecium PZAP95 by microdilution test; how it was run: as §1
Enterococcus faecium [23] = experiment: Antibacterial activity against Enterococcus faecium M2664 clinical isolate expressing vanA gene by microdilution test; how it was run: as §1
Escherichia coli [24] = experiment: Antibacterial activity against Escherichia coli PLCA1 clinical isolate expressing blaCTX-M-2 and blaTEM-1 gene by microdilution test; how it was run: as §1
[25] = system: Staphylococcus haemolyticus; experiment: Antibacterial activity against Staphylococcus haemolyticus M2976 clinical isolate expressing mecA gene by microdilution test; how it was run: as §2
Acinetobacter sp. [26] = experiment: Antibacterial activity against Acinetobacter sp. M7978 clinical isolate expressing blaIMP-1 gene by microdilution test; how it was run: as §1
Pseudomonas aeruginosa [27] = experiment: Antibacterial activity against Pseudomonas aeruginosa M7723 clinical isolate expressing blaKPC-2 gene by microdilution test; how it was run: as §2
Acinetobacter sp. [28] = experiment: Antibacterial activity against Acinetobacter sp. M9665 clinical isolate expressing blaOXA-51 gene by microdilution test; how it was run: as §1
Enterococcus faecalis [29] = experiment: Antibacterial activity against Enterococcus faecalis M6383 clinical isolate expressing vanA gene by microdilution test; how it was run: as §1
Escherichia coli [30] = experiment: Antibacterial activity against Escherichia coli PNEU23 clinical isolate expressing blaOXA-GIII and blaTEM-1 gene by microdilution test; how it was run: as §1
Enterococcus gallinarum [31] = experiment: Antibacterial activity against Enterococcus gallinarum M2685 clinical isolate expressing vanC1 and vanA gene by microdilution test; how it was run: as §1
Escherichia coli [32] = experiment: Antibacterial activity against Escherichia coli M5306 clinical isolate expressing blaPER-2, blaCTX-M-2 and blaTEM-1 gene by microdilution test; how it was run: as §1
[33] = system: Staphylococcus saprophyticus; experiment: Antibacterial activity against Staphylococcus saprophyticus M2981 clinical isolate expressing mecA gene by microdilution test; how it was run: as §2
Enterococcus faecalis [34] = experiment: Antibacterial activity against Enterococcus faecalis M6983 clinical isolate expressing vanA gene by microdilution test; how it was run: as §1
Enterococcus faecalis [35] = experiment: Antibacterial activity against Enterococcus faecalis M6534 clinical isolate expressing vanB gene by microdilution test; how it was run: as §1
Escherichia coli [36] = experiment: Antibacterial activity against Escherichia coli PCOS15 clinical isolate expressing blaPER-2 and blaTEM-1 gene by microdilution test; how it was run: as §1
Klebsiella pneumoniae [37] = experiment: Antibacterial activity against Klebsiella pneumoniae M13540 clinical isolate expressing blaKPC-2 gene by microdilution test; how it was run: as §1
Acinetobacter sp. [38] = experiment: Antibacterial activity against Acinetobacter sp. PFAV1 clinical isolate expressing blaOXA-51, blaOXA-58 and blaPER gene by microdilution test; how it was run: as §1
Staphylococcus aureus [39] = experiment: Antibacterial activity against Staphylococcus aureus M2832 clinical isolate expressing mecA gene by microdilution test; how it was run: as §2
Staphylococcus aureus [40] = experiment: Antibacterial activity against Staphylococcus aureus P239 clinical isolate expressing ermC gene by microdilution test; how it was run: as §2
Pseudomonas aeruginosa [41] = experiment: Antibacterial activity against Pseudomonas aeruginosa M7525 clinical isolate expressing blaSPM gene by microdilution test; how it was run: as §2
Pseudomonas aeruginosa [42] = experiment: Antibacterial activity against Pseudomonas aeruginosa PCOS12 by microdilution test; how it was run: as §2
Staphylococcus warneri = experiment: Antibacterial activity against Staphylococcus warneri M6823 clinical isolate expressing mecA gene by microdilution test; how it was run: as §2
Klebsiella pneumoniae [43] = experiment: Antibacterial activity against Klebsiella pneumoniae M9885 clinical isolate expressing blaKPC-2 gene by microdilution test; how it was run: as §1
[44] = system: Staphylococcus epidermidis; experiment: Antibacterial activity against Staphylococcus epidermidis M2931 by microdilution test; how it was run: as §2
[45] = system: Staphylococcus haemolyticus; experiment: Antibacterial activity against Staphylococcus haemolyticus M3014 by microdilution test; how it was run: as §2
Klebsiella pneumoniae [46] = experiment: Antibacterial activity against Klebsiella pneumoniae M9375 clinical isolate expressing blaCTX-M-2, blaTEM-1 and blaSHV-1 gene by microdilution test; how it was run: as §1
Pseudomonas aeruginosa [47] = experiment: Antibacterial activity against Pseudomonas aeruginosa M5470 by microdilution test; how it was run: as §2
Staphylococcus aureus [48] = experiment: Antibacterial activity against Staphylococcus aureus M6276 clinical isolate expressing ermA and lnuA gene by microdilution test; how it was run: as §2
Enterococcus gallinarum [49] = experiment: Antibacterial activity against Enterococcus gallinarum M2723 clinical isolate expressing vanC1 and vanA gene by microdilution test; how it was run: as §1
Enterococcus faecium [50] = experiment: Antibacterial activity against Enterococcus faecium M2304 clinical isolate expressing vanA gene by microdilution test; how it was run: as §1

H-WPKWWKWKRRWGRKKAKKRRG-NH2
MIC90 (Enterococcus faecium [1]): 32 µg/mL | MIC90 (Pseudomonas aeruginosa [2]): 64 µg/mL | MIC90 (Enterococcus faecalis [3]): 128 µg/mL | MIC90 [4]: 16 µg/mL | MIC90 (Acinetobacter sp. [5]): 64 µg/mL | MIC90 (Escherichia coli [6]): 128 µg/mL | MIC90 (Staphylococcus cohnii): 16 µg/mL | MIC90 (Staphylococcus aureus [7]): 32 µg/mL | MIC90 (Staphylococcus aureus [8]): 64 µg/mL | MIC90 (Escherichia coli [9]): 128 µg/mL | MIC90 (Klebsiella pneumoniae [10]): > 1020 µg/mL | MIC90 (Staphylococcus aureus [11]): 32 µg/mL | MIC90 [12]: 16 µg/mL | MIC90 (Acinetobacter sp. [13]): 64 µg/mL | MIC90 (Pseudomonas aeruginosa [14]): 128 µg/mL | MIC90 [15]: 16 µg/mL | MIC90 (Klebsiella pneumoniae [16]): > 1020 µg/mL | MIC90 (Klebsiella pneumoniae [17]): 1020 µg/mL | MIC90 (Escherichia coli [18]): 128 µg/mL | MIC90 (Escherichia coli [19]): 128 µg/mL | MIC90 (Klebsiella pneumoniae [20]): > 1020 µg/mL | MIC90 (Klebsiella pneumoniae [21]): > 1020 µg/mL | MIC90 (Enterococcus faecium [22]): 32 µg/mL | MIC90 (Enterococcus faecium [23]): 16 µg/mL | MIC90 (Escherichia coli [24]): 128 µg/mL | MIC90 [25]: 16 µg/mL | MIC90 (Acinetobacter sp. [26]): 64 µg/mL | MIC90 (Pseudomonas aeruginosa [27]): 64 µg/mL | MIC90 (Acinetobacter sp. [28]): 128 µg/mL | MIC90 (Enterococcus faecalis [29]): 128 µg/mL | MIC90 (Escherichia coli [30]): 128 µg/mL | MIC90 (Enterococcus gallinarum [31]): 16 µg/mL | MIC90 (Escherichia coli [32]): 256 µg/mL | MIC90 [33]: 16 µg/mL | MIC90 (Enterococcus faecalis [34]): 64 µg/mL | MIC90 (Enterococcus faecalis [35]): 128 µg/mL | MIC90 (Escherichia coli [36]): 128 µg/mL | MIC90 (Klebsiella pneumoniae [37]): > 1020 µg/mL | MIC90 (Acinetobacter sp. [38]): 64 µg/mL | MIC90 (Staphylococcus aureus [39]): 32 µg/mL | MIC90 (Staphylococcus aureus [40]): 32 µg/mL | MIC90 (Pseudomonas aeruginosa [41]): 64 µg/mL | MIC90 (Pseudomonas aeruginosa [42]): 64 µg/mL | MIC90 (Staphylococcus warneri): 8 µg/mL | MIC90 (Klebsiella pneumoniae [43]): > 1020 µg/mL | MIC90 [44]: 16 µg/mL | MIC90 [45]: 16 µg/mL | MIC90 (Klebsiella pneumoniae [46]): 1020 µg/mL | MIC90 (Pseudomonas aeruginosa [47]): 128 µg/mL | MIC90 (Staphylococcus aureus [48]): 16 µg/mL | MIC90 (Enterococcus gallinarum [49]): 32 µg/mL | MIC90 (Enterococcus faecium [50]): 16 µg/mL
